From ChEMBL document CHEMBL1144800, “Synthesis and antimicrobial properties of monensin A esters” (2008)
In brackets after ≈: the same amount, converted by molar mass. Activity calls are given as the source filed them. The rule behind the calls is not given here.

Tests used:
Staphylococcus aureus [1] = assay: Antibacterial activity against Staphylococcus aureus NCTC 4163 at 400 ug/disc after 18 hrs by disc diffusion assay; format: functional; details: NCTC 4163, 18 h, read-out: IZ
Outline: (§1)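 Disc diffusion on Mueller–Hinton II agar per CLSI guidelines. Compound in ethanol applied to 9 mm filter paper discs at 400 µg per disc, then dried and placed on the agar surface. Growth inhibition zone diameter read after 18 h at 35 °C.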

Micrococcus luteus [2] = assay: Antibacterial activity against Micrococcus luteus ATCC 9341 at 400 ug/disc after 18 hrs by disc diffusion assay; format: functional; outline: as §1
Pseudomonas aeruginosa [3] = assay: Antibacterial activity against Pseudomonas aeruginosa ATCC 27853 at 400 ug/disc after 18 hrs by disc diffusion assay; format: functional, organism-based; outline: as §1
Escherichia coli [4] = assay: Antibacterial activity against Escherichia coli ATCC 10538 at 400 ug/disc after 18 hrs by disc diffusion assay; format: functional, organism-based; outline: as §1
Candida parapsilosis [5] = assay: Antifungal activity against Candida parapsilosis ATCC 22019 at 400 ug/disc after 24 hrs by disc diffusion assay; format: functional
Outline: (§2)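 Disc diffusion on RPMI agar with 2% glucose per CLSI guidelines. Discs 9 mm filter paper, loaded from ethanol solution with 400 µg compound, dried before placing on the agar. Inhibition zone diameter read after incubation at 35 °C. Fluconazole control at 25 µg per disc.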

Micrococcus luteus [6] = assay: Antibacterial activity against Micrococcus luteus ATCC 10240 after 18 hrs by serial agar dilution method; format: functional; details: ATCC 10240, 18 h
Outline: (§3)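 MIC by twofold serial agar dilution in Mueller–Hinton II agar per CLSI, run only for compounds that gave an inhibition zone in disc assay. Compounds dissolved in DMSO, tested at 3.125–400 µg/ml in agar. Final inoculum 10^4 CFU/ml. […] DMSO control included.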

Escherichia coli [7] = assay: Antibacterial activity against Escherichia coli ATCC 25922 at 400 ug/disc after 18 hrs by disc diffusion assay; format: functional, organism-based; outline: as §1
Escherichia coli [8] = assay: Antibacterial activity against Escherichia coli NCTC 8196 at 400 ug/disc after 18 hrs by disc diffusion assay; format: functional, organism-based; outline: as §1
Candida albicans [9] = assay: Antifungal activity against Candida albicans ATCC 90028 at 400 ug/disc after 24 hrs by disc diffusion assay; format: functional; outline: as §2
Proteus vulgaris = assay: Antibacterial activity against Proteus vulgaris NCTC 4635 at 400 ug/disc after 18 hrs by disc diffusion assay; format: functional, organism-based; outline: as §1
Staphylococcus aureus [10] = assay: Antibacterial activity against Staphylococcus aureus ATCC 29213 after 18 hrs by serial agar dilution method; format: functional; details: ATCC 29213, 18 h; outline: as §3
[11] = system: Staphylococcus epidermidis; assay: Antibacterial activity against Staphylococcus epidermidis ATCC 12228 after 18 hrs by serial agar dilution method; format: functional; details: ATCC 12228, 18 h; outline: as §3
Staphylococcus aureus [12] = assay: Antibacterial activity against Staphylococcus aureus ATCC 6538 after 18 hrs by serial agar dilution method; format: functional; details: ATCC 6538, 18 h; outline: as §3
Bacillus cereus [13] = assay: Antibacterial activity against Bacillus cereus ATCC 11778 after 18 hrs by serial agar dilution method; format: functional; details: ATCC 11778, 18 h; outline: as §3
[14] = system: Staphylococcus epidermidis; assay: Antibacterial activity against Staphylococcus epidermidis ATCC 12228 at 400 ug/disc after 18 hrs by disc diffusion assay; format: functional; outline: as §1
Enterococcus hirae [15] = assay: Antibacterial activity against Enterococcus hirae ATCC 10541 at 400 ug/disc after 18 hrs by disc diffusion assay; format: functional; outline: as §1
Staphylococcus aureus [16] = assay: Antibacterial activity against Staphylococcus aureus ATCC 6538 at 400 ug/disc after 18 hrs by disc diffusion assay; format: functional; details: ATCC 6538, 18 h, read-out: IZ; outline: as §1
Pseudomonas aeruginosa [17] = assay: Antibacterial activity against Pseudomonas aeruginosa ATCC 15442 at 400 ug/disc after 18 hrs by disc diffusion assay; format: functional, organism-based; outline: as §1
Micrococcus luteus [18] = assay: Antibacterial activity against Micrococcus luteus ATCC 9341 after 18 hrs by serial agar dilution method; format: functional; details: ATCC 9341, 18 h; outline: as §3
Enterococcus hirae [19] = assay: Antibacterial activity against Enterococcus hirae ATCC 10541 after 18 hrs by serial agar dilution method; format: functional; details: ATCC 10541, 18 h
Outline: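 Twofold serial agar dilution MIC in Mueller–Hinton II agar (CLSI), run only for compounds that gave an inhibition zone in disc assay. DMSO solutions tested at 3.125–400 µg/ml in agar. Final inoculum 10^5 CFU/ml. Read after 18 h at 35 °C. DMSO control included.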

Pseudomonas aeruginosa [20] = assay: Antibacterial activity against Pseudomonas aeruginosa NCTC 6749 at 400 ug/disc after 18 hrs by disc diffusion assay; format: functional, organism-based; outline: as §1
Micrococcus luteus [21] = assay: Antibacterial activity against Micrococcus luteus ATCC 10240 at 400 ug/disc after 18 hrs by disc diffusion assay; format: functional; details: ATCC 10240, 18 h, read-out: IZ; outline: as §1
Staphylococcus aureus [22] = assay: Antibacterial activity against Staphylococcus aureus ATCC 25923 after 18 hrs by serial agar dilution method; format: functional; details: ATCC 25923, 18 h; outline: as §3
Bacillus subtilis [23] = assay: Antibacterial activity against Bacillus subtilis ATCC 6633 after 18 hrs by serial agar dilution method; format: functional; details: ATCC 6633, 18 h; outline: as §3
Candida albicans [24] = assay: Antifungal activity against Candida albicans ATCC 10231 at 400 ug/disc after 24 hrs by disc diffusion assay; format: functional; outline: as §2
Bacillus subtilis [25] = assay: Antibacterial activity against Bacillus subtilis ATCC 6633 at 400 ug/disc after 18 hrs by disc diffusion assay; format: functional; details: ATCC 6633, 18 h, read-out: IZ; outline: as §1
Staphylococcus aureus [26] = assay: Antibacterial activity against Staphylococcus aureus ATCC 29213 at 400 ug/disc after 18 hrs by disc diffusion assay; format: functional; details: ATCC 29213, 18 h, read-out: IZ; outline: as §1
Staphylococcus aureus [27] = assay: Antibacterial activity against Staphylococcus aureus NCTC 4163 after 18 hrs by serial agar dilution method; format: functional; details: NCTC 4163, 18 h; outline: as §3
Staphylococcus aureus [28] = assay: Antibacterial activity against Staphylococcus aureus ATCC 25923 at 400 ug/disc after 18 hrs by disc diffusion assay; format: functional; details: ATCC 25923, 18 h, read-out: IZ; outline: as §1
[29] = system: Bordetella bronchiseptica; assay: Antibacterial activity against Bordetella bronchiseptica ATCC 4617 at 400 ug/disc after 18 hrs by disc diffusion assay; format: functional, organism-based; outline: as §1
Bacillus cereus [30] = assay: Antibacterial activity against Bacillus cereus ATCC 11778 at 400 ug/disc after 18 hrs by disc diffusion assay; format: functional; details: ATCC 11778, 18 h, read-out: IZ; outline: as §1
Candida parapsilosis [31] = assay: Antifungal activity against Candida parapsilosis ATCC 22019 after 24 hrs by serial agar dilution method; format: functional; details: Lodderomyces parapsilosis, ATCC 22019, 24 h
Outline: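 Twofold serial agar dilution per CLSI on RPMI agar with 2% glucose. Agents were dissolved in DMSO and tested at 3.125–400 µg/ml in the solid medium, with a DMSO control. Final inoculum was 10^4 CFU/mL.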

Candida parapsilosis [32] = assay: Antifungal activity against Candida parapsilosis ATCC 22019 at 25 ug/disc after 24 hrs by disc diffusion assay; format: functional; details: Lodderomyces parapsilosis, ATCC 22019, 24 h; read-out: IZ
Outline: (§4)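 Disc diffusion per CLSI on RPMI agar with 2% glucose. Sterile 9 mm filter-paper discs were loaded at 25 µg per disc, dried, and placed on the agar surface. Plates were incubated at 35 °C, and the diameter of the growth-inhibition zone was read.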

Candida albicans [33] = assay: Antifungal activity against Candida albicans ATCC 10231 at 25 ug/disc after 24 hrs by disc diffusion assay; format: functional; details: ATCC 10231, 24 h, read-out: IZ; outline: as §4
Candida albicans [34] = assay: Antifungal activity against Candida albicans ATCC 90028 at 25 ug/disc after 24 hrs by disc diffusion assay; format: functional; details: ATCC 90028, 24 h, read-out: IZ; outline: as §4

Structure (SMILES): C=CCOC(=O)[C@@H](C)[C@H](OC)[C@H](C)[C@H]1O[C@@]2(CC[C@@](C)([C@H]3CC[C@@](CC)([C@@H]4O[C@@H]([C@H]5O[C@@](O)(CO)[C@H](C)C[C@@H]5C)C[C@@H]4C)O3)O2)C[C@H](O)[C@H]1C
- zone of inhibition at 400 µg/disc (Staphylococcus aureus [1]): 13 mm
- Activity (Micrococcus luteus [2]): inactive
- Activity (Pseudomonas aeruginosa [3]): inactive
- Activity (Escherichia coli [4]): inactive
- Activity (Candida parapsilosis [5]): inactive
- MIC (Micrococcus luteus [6]): 50 µg/mL (≈ 70.3 µM)
- Activity (Escherichia coli [7]): inactive
- Activity (Escherichia coli [8]): inactive
- Activity (Candida albicans [9]): inactive
- Activity (Proteus vulgaris): inactive
- MIC (Staphylococcus aureus [10]): 100 µg/mL (≈ 141 µM)
- MIC [11]: 100 µg/mL (≈ 141 µM)
- MIC (Staphylococcus aureus [12]): 100 µg/mL (≈ 141 µM)
- MIC (Bacillus cereus [13]): 12.5 µg/mL (≈ 17.6 µM)
- Activity [14]: inactive
- Activity (Enterococcus hirae [15]): inactive
- zone of inhibition at 400 µg/disc (Staphylococcus aureus [16]): 13 mm
- Activity (Pseudomonas aeruginosa [17]): inactive
- MIC (Micrococcus luteus [18]): 100 µg/mL (≈ 141 µM)
- MIC (Enterococcus hirae [19]): > 400 µg/mL
- Activity (Pseudomonas aeruginosa [20]): inactive
- zone of inhibition at 400 µg/disc (Micrococcus luteus [21]): 11 mm
- MIC (Staphylococcus aureus [22]): 100 µg/mL (≈ 141 µM)
- MIC (Bacillus subtilis [23]): 12.5 µg/mL (≈ 17.6 µM)
- Activity (Candida albicans [24]): inactive
- zone of inhibition at 400 µg/disc (Bacillus subtilis [25]): 15 mm
- zone of inhibition at 400 µg/disc (Staphylococcus aureus [26]): 13 mm
- MIC (Staphylococcus aureus [27]): 100 µg/mL (≈ 141 µM)
- zone of inhibition at 400 µg/disc (Staphylococcus aureus [28]): 11 mm
- Activity [29]: inactive
- zone of inhibition at 400 µg/disc (Bacillus cereus [30]): 14 mm

Structure (SMILES): OC(Cn1cncn1)(Cn1cncn1)c1ccc(F)cc1F [FLUCONAZOLE]
- MIC (Candida parapsilosis [31]): 2 µg/mL (≈ 6.53 µM)
- zone of inhibition at 25 µg/disc (Candida parapsilosis [32]): 22 mm
- zone of inhibition at 25 µg/disc (Candida albicans [33]): 22 mm
- zone of inhibition at 25 µg/disc (Candida albicans [34]): 32 mm
